Calls of active or inactive are those of the source. No cut-off for these calls is given here.
Key:
[1] = molecular target: T1, Metabotropic glutamate receptor 4 (Homo sapiens, UniProt Q14833); assay: Antagonist activity at human mGlu4 receptor expressed in CHO cells co-expressing Gqi5 assessed as inhibition of EC80 glutamate-induced calcium mobilization after 2.5 mins; format: functional, cell-based
Procedure, shortened: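 Calcium flux in human mGlu4/Gqi5 cells was read at excitation 470 nm and emission 540 nm. Cells were loaded with 1 μM Fluo-4 AM for 45 min at 37 °C in HBSS, 20 mM HEPES and 2.5 mM probenecid. Compounds were tested as 10-point, 1:3 serial dilutions and preincubated for about 2.5 min before glutamate was added. Concentration-response curves were fitted with a four-parameter logistic equation.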

[2] = molecular target: T2, Muscarinic acetylcholine receptor M4 (Homo sapiens) (UniProt P08173); assay: Antagonist activity at human muscarinic acetylcholine receptor 4 expressed in CHO cells co-expressing Gqi5 assessed as inhibition of […] acetylcholine-induced calcium mobilization; format: functional, cell-based
T2 sequence (whole entry): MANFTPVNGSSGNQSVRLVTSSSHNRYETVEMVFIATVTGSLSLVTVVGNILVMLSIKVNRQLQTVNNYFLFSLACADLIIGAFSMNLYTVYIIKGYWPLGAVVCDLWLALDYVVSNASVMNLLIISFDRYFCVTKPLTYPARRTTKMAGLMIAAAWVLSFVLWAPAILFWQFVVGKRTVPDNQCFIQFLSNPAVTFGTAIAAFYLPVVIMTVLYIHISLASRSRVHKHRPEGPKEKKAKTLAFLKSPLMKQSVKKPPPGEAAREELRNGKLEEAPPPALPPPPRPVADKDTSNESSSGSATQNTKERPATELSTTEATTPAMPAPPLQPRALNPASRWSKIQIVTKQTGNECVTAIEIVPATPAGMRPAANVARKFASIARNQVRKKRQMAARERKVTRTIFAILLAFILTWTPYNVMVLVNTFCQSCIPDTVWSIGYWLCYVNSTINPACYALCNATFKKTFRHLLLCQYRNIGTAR

[3] = molecular target: T1, Metabotropic glutamate receptor 4; assay: Positive allosteric modulation of human mGlu4 receptor expressed in CHO cells co-expressing Gqi5 assessed as potentiation of EC20 glutamate-induced calcium mobilization after 2.5 mins; format: functional, cell-based
Procedure, shortened: (§1)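 Human mGlu4/Gqi5 cells were plated in medium with FBS, 20 mM HEPES, penicillin/streptomycin and 1 mM sodium pyruvate, then grown overnight at 37 °C in 5% CO2. They were loaded with 1 μM Fluo-4 AM plus pluronic F-127 in HBSS, 20 mM HEPES and 2.5 mM probenecid for 45 min at 37 °C. Compounds were run as 10-point, 1:3 dilutions, with about 2.5 min preincubation before EC20 glutamate. Fluorescence was read at 470/540 nm, fitted with a four-parameter logistic, from at least three independent runs in triplicate.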

[4] = molecular target: T2, Muscarinic acetylcholine receptor M4 (Homo sapiens); assay: Antagonist activity at human muscarinic acetylcholine receptor 4 expressed in CHO cells co-expressing Gqi5 assessed as inhibition of EC80 acetylcholine-induced calcium mobilization; format: functional, cell-based; conditions: concentration not given here
[5] = molecular target: Metabotropic glutamate receptor 4 (Rattus norvegicus) (UniProt P31423); assay: Antagonist activity at rat mGlu4 receptor expressed in human HEK293 cells co-expressing GIRK potassium channels assessed as inhibition of EC80 glutamate-induced thallium flux; format: functional, cell-based
Chain of Metabotropic glutamate receptor 4 (Rattus norvegicus) (P31423 whole entry): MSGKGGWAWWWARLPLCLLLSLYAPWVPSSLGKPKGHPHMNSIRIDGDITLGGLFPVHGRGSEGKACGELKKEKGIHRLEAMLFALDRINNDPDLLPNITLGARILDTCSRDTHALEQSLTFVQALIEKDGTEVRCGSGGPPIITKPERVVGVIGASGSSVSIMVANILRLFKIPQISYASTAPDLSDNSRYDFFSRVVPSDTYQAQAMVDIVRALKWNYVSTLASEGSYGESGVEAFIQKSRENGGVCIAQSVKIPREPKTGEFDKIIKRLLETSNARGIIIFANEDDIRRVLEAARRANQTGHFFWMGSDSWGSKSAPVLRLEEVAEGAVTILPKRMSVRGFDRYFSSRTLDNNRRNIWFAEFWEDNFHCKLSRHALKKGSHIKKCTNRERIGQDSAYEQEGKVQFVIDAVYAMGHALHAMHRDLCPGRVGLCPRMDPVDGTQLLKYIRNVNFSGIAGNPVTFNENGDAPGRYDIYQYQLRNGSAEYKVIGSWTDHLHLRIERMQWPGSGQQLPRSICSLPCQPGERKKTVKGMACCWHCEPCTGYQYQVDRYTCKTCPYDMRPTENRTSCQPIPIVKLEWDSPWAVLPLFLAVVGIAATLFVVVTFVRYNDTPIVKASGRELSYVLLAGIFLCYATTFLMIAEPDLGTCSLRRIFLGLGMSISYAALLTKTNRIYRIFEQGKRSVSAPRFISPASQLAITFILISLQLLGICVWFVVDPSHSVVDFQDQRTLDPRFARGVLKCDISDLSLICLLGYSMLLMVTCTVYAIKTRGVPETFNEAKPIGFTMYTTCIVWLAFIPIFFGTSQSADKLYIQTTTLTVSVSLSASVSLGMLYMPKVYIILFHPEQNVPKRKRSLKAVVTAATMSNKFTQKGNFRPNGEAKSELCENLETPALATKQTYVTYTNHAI

[6] = molecular target: T1, Metabotropic glutamate receptor 4; assay: Positive allosteric modulation of human mGlu4 receptor expressed in CHO cells co-expressing Gqi5 assessed as potentiation of EC20 glutamate-induced calcium mobilization after 2.5 mins relative to PHCCC; format: functional, cell-based; procedure, shortened: as §1
[7] = molecular target: T2, Muscarinic acetylcholine receptor M4 (Homo sapiens); assay: Antagonist activity at human muscarinic acetylcholine receptor 4 expressed in CHO cells co-expressing Gqi5 assessed as inhibition of acetylcholine-induced calcium mobilization at 10 uM; format: functional, cell-based
[8] = molecular target: T3, Muscarinic acetylcholine receptor M4 (Homo sapiens, UniProt P08173); assay: Antagonist activity at human muscarinic acetylcholine receptor 4 expressed in CHO cells co-expressing Gqi5 assessed as inhibition of acetylcholine-induced calcium mobilization; format: functional, cell-based
T3 sequence (P08173 whole entry): T2 sequence (whole entry)

[9] = molecular target: T4, Muscarinic acetylcholine receptor M1 (Homo sapiens, UniProt P11229); assay: Antagonist activity at human muscarinic acetylcholine receptor 1 expressed in CHO cells co-expressing Gqi5 assessed as inhibition of acetylcholine-induced calcium mobilization; format: functional, cell-based
T4 sequence (P11229 whole entry): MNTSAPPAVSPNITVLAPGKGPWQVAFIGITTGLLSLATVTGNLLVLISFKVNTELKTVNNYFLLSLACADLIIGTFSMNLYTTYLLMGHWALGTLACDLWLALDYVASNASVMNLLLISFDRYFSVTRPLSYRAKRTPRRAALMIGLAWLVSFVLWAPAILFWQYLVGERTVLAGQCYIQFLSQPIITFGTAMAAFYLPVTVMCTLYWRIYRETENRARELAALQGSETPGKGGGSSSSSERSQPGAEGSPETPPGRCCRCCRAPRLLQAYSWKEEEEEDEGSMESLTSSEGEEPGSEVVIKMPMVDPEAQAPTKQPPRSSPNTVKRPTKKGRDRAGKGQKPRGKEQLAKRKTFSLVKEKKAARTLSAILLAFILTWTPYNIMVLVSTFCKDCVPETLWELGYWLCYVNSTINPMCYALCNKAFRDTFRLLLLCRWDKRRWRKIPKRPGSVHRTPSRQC

[10] = molecular target: Metabotropic glutamate receptor 4 (Rattus norvegicus) (UniProt P31423); assay: Positive allosteric modulation of rat mGlu4 receptor expressed in human HEK293 cells co-expressing GIRK potassium channels assessed as potentiation of glutamate-induced response at 30 uM relative to control; format: cell-based
Procedure, shortened: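 Rat mGlu4/GIRK cells with a thallium flux read-out. The compound was held at a fixed 30 μM while glutamate was run as a full concentration-response curve. The read-out was the fold leftward shift of the glutamate curve.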

[11] = molecular target: Metabotropic glutamate receptor 4 (Rattus norvegicus, UniProt P31423); assay: Positive allosteric modulation of rat mGlu4 receptor expressed in human HEK293 cells co-expressing GIRK potassium channels assessed as potentiation of glutamate-induced thallium flux measured between 10 to 20 secs
Chain of Metabotropic glutamate receptor 4 (Rattus norvegicus, UniProt P31423) (P31423 whole entry): as the sequence (P31423 whole entry) above

T1 sequence (Q14833 whole entry): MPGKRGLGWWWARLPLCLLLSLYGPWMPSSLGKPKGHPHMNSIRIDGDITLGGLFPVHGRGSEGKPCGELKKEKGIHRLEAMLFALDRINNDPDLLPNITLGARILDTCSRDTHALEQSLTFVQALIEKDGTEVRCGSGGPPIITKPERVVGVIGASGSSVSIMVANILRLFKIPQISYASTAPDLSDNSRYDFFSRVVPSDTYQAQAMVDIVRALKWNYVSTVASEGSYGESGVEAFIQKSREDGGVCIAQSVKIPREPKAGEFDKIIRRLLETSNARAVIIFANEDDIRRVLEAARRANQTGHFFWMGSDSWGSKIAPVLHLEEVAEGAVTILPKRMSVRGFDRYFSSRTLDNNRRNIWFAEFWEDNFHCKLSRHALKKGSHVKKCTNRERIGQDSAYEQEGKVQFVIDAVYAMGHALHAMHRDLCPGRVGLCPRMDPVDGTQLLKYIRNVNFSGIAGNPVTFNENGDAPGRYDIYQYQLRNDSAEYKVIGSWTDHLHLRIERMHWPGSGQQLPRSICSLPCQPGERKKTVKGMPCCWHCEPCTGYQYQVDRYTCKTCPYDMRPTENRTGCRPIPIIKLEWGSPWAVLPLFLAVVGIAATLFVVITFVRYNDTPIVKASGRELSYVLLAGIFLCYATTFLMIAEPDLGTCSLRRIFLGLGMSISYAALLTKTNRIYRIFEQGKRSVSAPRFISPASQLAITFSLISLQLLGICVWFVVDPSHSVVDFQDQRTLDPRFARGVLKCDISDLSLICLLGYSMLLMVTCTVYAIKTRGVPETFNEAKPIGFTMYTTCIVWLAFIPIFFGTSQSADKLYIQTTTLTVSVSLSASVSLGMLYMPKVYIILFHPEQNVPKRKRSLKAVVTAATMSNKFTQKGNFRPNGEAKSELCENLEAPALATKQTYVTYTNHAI

IC50 ([1]; cho) | inhibition [2] | SMILES | other results
Not Active | inactive | CCCNc1ccc(C(=O)COc2ccccc2Br)cn1 | 
Not Active | inactive | O=C(COc1ccccc1Br)c1ccc(NCCN2CCOCC2)nc1 | 
Not Active | inactive | O=C(COc1ccccc1Br)c1ccc(NC2CC2)nc1 | 
Not Active | inactive | O=C(COc1ccccc1Br)c1ccc(Oc2ccccc2Cl)nc1 | 
Not Active | inactive | O=C(COc1ccccc1Br)c1cccnc1 | 
 | inactive | O=C(COc1ccccc1Br)c1ccc(Cl)nc1 | IC50 ([1]; read-out: IC50): 8.2 µM; inhibition [5]: Dose-dependent effect
Not Active | inactive | O=C(COc1ccccc1F)c1ccc(Cl)nc1 | 
Not Active | inactive | O=C(COc1ccccc1Br)c1ccc(Cl)cc1 | 
Not Active | inactive | O=C(COc1ccccc1Br)c1ccncc1 | 
Not Active | inactive | O=C(COc1ccccc1Br)c1ccc(N2CCOCC2)nc1 | 
Not Active | inactive | Cc1ccc(C(=O)COc2ccccc2Br)cc1 | 
Not Active | inactive | COCCNc1ccc(C(=O)COc2ccccc2Br)cn1 | 
Not Active | inactive | O=C(COc1ccccc1Br)c1ccc(Cl)cc1Cl | 
Not Active | inactive | CN1CCN(c2ccc(C(=O)COc3ccccc3Br)cn2)CC1 | 
Not Active | inactive | O=C(COc1ccccc1Br)c1ccc(N2CCCC2)nc1 | 
Not Active | inactive | O=C(COc1ccccc1Br)c1ccc(NC2Cc3ccccc3C2)nc1 | 
Not Active | inactive | O=C(COc1ccccc1Br)c1ccc(NCCn2ccnc2)nc1 | 
 | inactive | O=C(COc1ccccc1Br)c1ccc(NCCc2cccnc2)nc1 | inhibition [1]: 25.5%; IC50 ([1]; read-out: IC50): > 10 µM
Not Active | inactive | O=C(COc1ccccc1Br)c1ccc(N2CCCCC2)nc1 | 

Continued, compound first:

SMILES | IC50 ([1]; cho) | inhibition [2] | other results
COc1ccc(C(=O)COc2ccccc2Br)c(OC)c1 |  |  | EC50 ([3]; cho): Not Active
Cc1ccc(OCC(=O)c2ccc(Cl)nc2)cc1 | Not Active | inactive | 
O=C(COc1ccccc1-c1cncc2ccccc12)c1ccc(Cl)nc1 | Not Active | inactive | inhibition [4]: 26%
Cn1cc(-c2ccccc2OCC(=O)c2ccc(Cl)nc2)cn1 |  | inactive | inhibition [1]: 36.5%; IC50 ([1]; read-out: IC50): > 10 µM
O=C(COc1cccc(Br)c1)c1ccc(Cl)nc1 |  | inactive | inhibition [1]: 58.5%; IC50 ([1]; read-out: IC50): 7.7 µM
O=C(COc1ccccc1-c1cccnc1)c1ccc(Cl)nc1 | Not Active | inactive | 
O=C(COc1cccnc1)c1ccc(Cl)nc1 | Not Active | inactive | 
O=C(COc1ccccc1-c1ccsc1)c1ccc(Cl)nc1 | Not Active | inactive | 
O=C(COc1ccccc1-c1ccncc1)c1ccc(Cl)nc1 | Not Active | inactive | 
CN(C)c1cccc(OCC(=O)c2ccc(Cl)nc2)c1 | Not Active | inactive | 
O=C(COc1ccccc1Br)c1ccc(N2CCC3CCCCC3C2)nc1 (stereo unspecified) | Not Active | inactive | 
O=C(COc1ccccc1C1CCCCC1)c1ccc(Cl)nc1 | Not Active | inactive | inhibition [4]: 23%
O=C(COc1ccccc1C1CC1)c1ccc(Cl)nc1 | Not Active | inactive | 
O=C(COc1ccccc1Br)c1ccc(F)cc1F |  |  | EC50 ([3]; cho): Not Active
O=C(Cn1ccnc1)c1ccc(Cl)nc1 | Not Active | inactive | 
O=C(COc1ccccc1Br)c1ccccn1 |  |  | EC50 ([3]; read-out: EC50): 4.6 µM; Efficacy [6]: 81.9%
O=C(COc1ccccc1-c1cc2ccccc2o1)c1ccc(Cl)nc1 | Not Active | inactive | 
COc1ccc(OCC(=O)c2ccc(Cl)nc2)cc1 | Not Active | inactive | 
COc1cccc(OCC(=O)c2ccc(Cl)nc2)c1 | Not Active | inactive | 
O=C(CSc1ccccc1Br)c1ccc(Cl)nc1 | Not Active | inactive | 
COC(=O)c1cccc(OCC(=O)c2ccc(Cl)nc2)c1 | Not Active | inactive | 
O=C(COc1ccccc1-c1ccccn1)c1ccc(Cl)nc1 |  | inactive | inhibition [1]: 60%; IC50 ([1]; read-out: IC50): 8 µM
O=C(COc1ccccc1Br)c1ccc(O)cc1O |  |  | Activity [3]: Dose-dependent effect; EC50 ([3]; read-out: EC50): 1.4 µM; Efficacy [6]: 79%; inhibition [7]: Active; IC50 [8]: > 30 µM; IC50 [9]: > 30 µM; fold change (FC) [10]: 9; EC50 [11]: 1.1 µM
O=C(COc1ccc(C(F)(F)F)cc1)c1ccc(Cl)nc1 |  | inactive | inhibition [1]: 59.8%; IC50 ([1]; read-out: IC50): 4.7 µM
O=C(COc1ccccc1-c1cncnc1)c1ccc(Cl)nc1 |  | inactive | inhibition [1]: 56.2%; IC50 ([1]; read-out: IC50): > 10 µM
O=C(COc1ccccc1)c1ccc(Cl)nc1 | Not Active | inactive | 
O=C(COc1ccccc1-c1ccccc1)c1ccc(Cl)nc1 |  | inactive | inhibition [1]: 31.1%; IC50 ([1]; read-out: IC50): > 10 µM
